Here are results for 36 sequences from the array DNA melting data of Ke et al. (doi:10.1101/2024.01.08.574731).

Series [1] can be described thus: folding enthalpy; higher = less favourable; fluorescence melt of hairpins on a sequencing array, two-state fit. Particulars: sodium 0.088 M. In outline:
(§1)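 To match UV melts, fitted temperatures were raised by 9.35 °C. These fits were bootstrapped two-state models that gave melting temperature and folding enthalpy, combined by inverse variance over four replicates. The input was normalised Cy3 fluorescence of library hairpins with annealed Cy3 and quencher oligos on a sequenced MiSeq flow cell, imaged in 50 mM Na-HEPES pH 8.0, 25 mM NaCl in 2.5 °C steps up to 60 °C.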

A short description of series [2]: melting temperature; fluorescence melt of hairpins on a sequencing array, two-state fit, raised by 9.35 °C to match UV melts. Particulars: sodium 0.088 M. The essentials: as §1

For GCTCTTGGAAACAAGGGC ((.((((....)))).)), in series [1], the folding enthalpy was -38.5 kcal/mol. Besides, in series [2], the Tm came to 50.6 °C.

With GCTCTTGGAAACGAGAGC (((((.(....).))))), in series [1], the folding enthalpy is -30.2 kcal/mol. Besides, in series [2], the Tm is 51.2 °C.

Take GCTGAAGGAAACTCCAGC ((((.((....)).)))): in series [1], the folding enthalpy was -27.8 kcal/mol. The Tm in series [2] was 40.7 °C.

For the sequence GCTGAAGGAAACTTCAAC (.(((((....))))).), in series [1], the folding enthalpy was -18 kcal/mol. Also, the Tm in series [2] worked out at 29.8 °C.

In the case of GCTGAAGGAAACTTCAGC (((((((....))))))), the folding enthalpy in series [1] is -41.1 kcal/mol. Besides, the Tm in series [2] came out at 62.4 °C.

On to GCTGACGAAAGTCCGAGC ((((((....)))..))), for which the folding enthalpy in series [1] was -17.6 kcal/mol. Besides, the Tm in series [2] came out at 37.6 °C.

As for GCTGACGAAAGTCGAGC ((((((....))).))), in series [1], the folding enthalpy was -37.7 kcal/mol. In addition, in series [2], the Tm was determined as 54.6 °C.

Consider GCTGACGAAAGTCGCAGC ((((((....)))..))), for which the folding enthalpy in series [1] is -16.7 kcal/mol. Moreover, the Tm in series [2] was 49.5 °C.

Consider GCTGACGAAAGTCTAGC ((((((....))).))), for which the folding enthalpy in series [1] is -22.1 kcal/mol. The Tm in series [2] came to 51.9 °C.

With GCTGACGAAAGTCTCAGC ((((((....)))..))), the folding enthalpy in series [1] was -20.9 kcal/mol. Besides, the Tm in series [2] came to 40.9 °C.

On to GCTGACGAAAGTCTTAGC ((((((....)))..))), for which, in series [1], the folding enthalpy is -22.6 kcal/mol. For the same sequence, in series [2], the Tm worked out at 39.8 °C.

In the case of GCTGAGAAATCAGC (((((....))))), the folding enthalpy in series [1] is -28.4 kcal/mol. Also, in series [2], the Tm came to 53.2 °C.

In the case of GCTGAGCGAAAGCACCGC ((.(.((....)).).)), the folding enthalpy in series [1] is -19 kcal/mol. Also, the Tm in series [2] was found to be 37.2 °C.

Turning to GCTGAGCGAAAGCCGAGC (((..((....))..))), in series [1], the folding enthalpy was -17.2 kcal/mol. Besides, in series [2], the Tm came out at 48.7 °C.

GCTGAGCGAAAGCGCTGC ((.(.((....)).).)): the folding enthalpy in series [1] was -16.1 kcal/mol. For the same sequence, the Tm in series [2] stood at 54.7 °C.

Take GCTGAGCGAAAGCTATGC ((..(((....)))..)): in series [1], the folding enthalpy was -17.4 kcal/mol. Moreover, the Tm in series [2] came to 48.6 °C.

GCTGAGCGAAAGCTCTGC ((.((((....)))).)): the folding enthalpy in series [1] is -31.6 kcal/mol. Further, the Tm in series [2] stood at 66.4 °C.

As to GCTGAGCGAAAGCTGCGC ((..(((....)))..)), the folding enthalpy in series [1] is -19 kcal/mol. The Tm in series [2] turned out to be 54.7 °C.

As to GCTGAGCGAAAGCTTAGC (((.(((....))).))), the folding enthalpy in series [1] was -50.4 kcal/mol. Also, the Tm in series [2] is 57.4 °C.

GCTGAGGGAAACCCCAGC ((((.((....)).)))): the folding enthalpy in series [1] was -33.3 kcal/mol. Besides, the Tm in series [2] came out at 51.4 °C.

Turning to GCTGAGGGAAACCTCGGC ((.((((....)))).)), the folding enthalpy in series [1] was -39.9 kcal/mol. For the same sequence, in series [2], the Tm was found to be 56.8 °C.

For the sequence GCTGATACGAAAGTAAGC (((..(((....)))))), the folding enthalpy in series [1] is -14.4 kcal/mol. In addition, in series [2], the Tm is 33.9 °C.

In the case of GCTGATCGAAAGATTAGC (((.(((....))).))), in series [1], the folding enthalpy is -47.2 kcal/mol. Besides, the Tm in series [2] came out at 51.9 °C.

In the case of GCTGATGGAAACACCAGC ((((.((....)).)))), the folding enthalpy in series [1] was -30.8 kcal/mol. In addition, the Tm in series [2] came to 45.9 °C.

GCTGATGGAAACGTTAGC (((.(.(....).).))): in series [1], the folding enthalpy was -11.2 kcal/mol. Moreover, the Tm in series [2] was 27.8 °C.

As to GCTGCAGGAAACCGCAAC (.(((.(....).))).), the folding enthalpy in series [1] is -14.6 kcal/mol. Besides, in series [2], the Tm was 27.3 °C.

As for GCTGCCCCGAAAGGGAGC (((..(((....)))))), in series [1], the folding enthalpy is -13.3 kcal/mol. For the same sequence, the Tm in series [2] is 55.2 °C.

GCTGCCGAAAGGCCAAGC ((((((....)))..))): the folding enthalpy in series [1] is -15.5 kcal/mol. In series [2], the Tm came to 46.3 °C.

GCTGCCGAAAGGCCCAGC ((((((....)))..))): the folding enthalpy in series [1] was -12.2 kcal/mol. Also, in series [2], the Tm is 35.8 °C.

As for GCTGCCGAAAGGCCTAGC ((((((....)))..))), the folding enthalpy in series [1] was -14.2 kcal/mol. For the same sequence, the Tm in series [2] came out at 41 °C.

As for GCTGCCGAAAGGCTAGC ((((((....))).))), the folding enthalpy in series [1] was -16.7 kcal/mol. Besides, the Tm in series [2] was determined as 59.6 °C.

Consider GCTGCCGAAAGGCTTAGC ((((((....)))..))), for which, in series [1], the folding enthalpy is -16.1 kcal/mol. The Tm in series [2] worked out at 45.2 °C.

For the sequence GCTGCGCCGAAAGGCAGC (((..(((....)))))), the folding enthalpy in series [1] was -11.5 kcal/mol. Besides, in series [2], the Tm was found to be 61.1 °C.

As to GCTGCGCGAAAGCAGAGC (((..((....))..))), in series [1], the folding enthalpy is -16.1 kcal/mol. Further, in series [2], the Tm was 47.7 °C.

As for GCTGCGCGAAAGCCCCGC ((.(.((....)).).)), the folding enthalpy in series [1] is -9.96 kcal/mol. Moreover, the Tm in series [2] came to 31.8 °C.

GCTGCGCGAAAGCGGCGC ((..(((....)))..)): the folding enthalpy in series [1] is -15.5 kcal/mol. Further, in series [2], the Tm was 63.7 °C.
